# ChEMBL document CHEMBL4706662, “Design and Evaluation of Peptide Dual-Agonists of GLP-1 and NPY2 Receptors for Glucoregulation and Weight Loss with Mitigated Nausea and Emesis” (J Med Chem, 2021)
# The source made the active and inactive calls. The calls are words filed in the database; no cut-off is given here. Square brackets hold non-standard residues; d marks the D form. Peptide text beside a SMILES is read from it. ξ: configuration not given here. ξF = NC(Cc1ccccc1)C(=O)O
# Key:
# [1] = molecular target: T1, Glucagon-like peptide 1 receptor (Homo sapiens, UniProt P43220); experiment: Agonist activity at human GLP-1R expressed in HEK293 cells assessed as stimulation of cAMP accumulation by FRET assay; type: functional, cell-based
# T1 sequence (P43220 whole entry): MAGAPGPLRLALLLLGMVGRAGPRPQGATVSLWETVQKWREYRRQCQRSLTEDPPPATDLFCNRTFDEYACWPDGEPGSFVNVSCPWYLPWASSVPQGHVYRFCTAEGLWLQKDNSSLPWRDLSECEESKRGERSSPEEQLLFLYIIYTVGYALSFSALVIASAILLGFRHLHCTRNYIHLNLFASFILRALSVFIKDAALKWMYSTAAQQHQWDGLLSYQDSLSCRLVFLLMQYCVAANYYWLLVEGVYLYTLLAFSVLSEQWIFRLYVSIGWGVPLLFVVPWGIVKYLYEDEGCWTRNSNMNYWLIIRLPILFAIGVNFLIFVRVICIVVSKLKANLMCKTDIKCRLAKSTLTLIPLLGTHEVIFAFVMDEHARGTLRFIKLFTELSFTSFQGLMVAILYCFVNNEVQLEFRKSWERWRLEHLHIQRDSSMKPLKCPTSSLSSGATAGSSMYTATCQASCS
# [2] = molecular target: T2, Neuropeptide Y receptor type 2 (Homo sapiens, UniProt P49146); experiment: Agonist activity at human NPY2R expressed in HEK293 cells assessed as inhibition of adenosine-induced stimulation of cAMP accumulation by FRET assay; type: functional, cell-based
# T2 sequence (P49146 whole entry): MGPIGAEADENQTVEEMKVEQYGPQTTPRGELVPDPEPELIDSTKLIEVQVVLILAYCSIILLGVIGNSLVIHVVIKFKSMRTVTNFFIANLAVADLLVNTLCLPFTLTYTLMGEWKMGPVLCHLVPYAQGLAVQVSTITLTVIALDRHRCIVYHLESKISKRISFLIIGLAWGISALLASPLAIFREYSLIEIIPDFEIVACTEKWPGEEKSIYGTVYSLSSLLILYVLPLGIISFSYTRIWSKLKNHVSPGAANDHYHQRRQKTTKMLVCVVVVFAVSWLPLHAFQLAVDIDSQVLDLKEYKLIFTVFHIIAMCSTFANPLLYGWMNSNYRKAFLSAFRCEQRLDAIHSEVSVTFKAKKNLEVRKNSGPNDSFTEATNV
# Glucagon receptor = Glucagon receptor (Rattus norvegicus, UniProt P30082); experiment: Agonist activity at rat glucagon receptor expressed in HEK293 cells assessed as stimulation of cAMP accumulation by FRET assay; type: functional, cell-based
# Chain of Glucagon receptor (P30082 whole entry): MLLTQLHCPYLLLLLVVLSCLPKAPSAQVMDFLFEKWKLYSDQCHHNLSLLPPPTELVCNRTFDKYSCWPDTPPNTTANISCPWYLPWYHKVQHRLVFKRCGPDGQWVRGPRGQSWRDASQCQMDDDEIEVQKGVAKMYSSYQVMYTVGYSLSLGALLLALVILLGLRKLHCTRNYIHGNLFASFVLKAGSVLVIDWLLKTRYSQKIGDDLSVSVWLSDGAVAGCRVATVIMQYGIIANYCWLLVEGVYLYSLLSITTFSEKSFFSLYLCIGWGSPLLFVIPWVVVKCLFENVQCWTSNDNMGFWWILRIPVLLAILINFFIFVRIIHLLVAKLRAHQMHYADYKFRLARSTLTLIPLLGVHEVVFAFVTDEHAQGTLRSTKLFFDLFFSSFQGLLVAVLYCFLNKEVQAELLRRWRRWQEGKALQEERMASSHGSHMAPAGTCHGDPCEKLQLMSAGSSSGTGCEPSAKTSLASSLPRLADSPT
# [3] = molecular target: T3, Glucagon-like peptide 1 receptor (Rattus norvegicus, UniProt P32301); experiment: Agonist activity at rat GLP-1R expressed in HEK293 cells assessed as stimulation of cAMP accumulation by FRET assay; type: functional, cell-based
# T3 sequence (P32301 whole entry): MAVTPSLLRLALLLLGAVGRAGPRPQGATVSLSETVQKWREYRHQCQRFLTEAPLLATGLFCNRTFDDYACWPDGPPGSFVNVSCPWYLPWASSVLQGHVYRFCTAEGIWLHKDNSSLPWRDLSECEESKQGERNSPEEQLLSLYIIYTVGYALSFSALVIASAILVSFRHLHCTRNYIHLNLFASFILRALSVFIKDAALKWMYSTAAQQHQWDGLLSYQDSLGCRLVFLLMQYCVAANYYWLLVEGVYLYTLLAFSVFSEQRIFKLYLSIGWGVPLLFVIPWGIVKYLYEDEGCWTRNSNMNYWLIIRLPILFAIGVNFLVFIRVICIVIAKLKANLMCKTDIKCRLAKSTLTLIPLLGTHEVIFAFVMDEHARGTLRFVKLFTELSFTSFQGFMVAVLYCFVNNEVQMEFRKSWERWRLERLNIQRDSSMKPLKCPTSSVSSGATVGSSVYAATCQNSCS
# [4] = molecular target: T1, Glucagon-like peptide 1 receptor; experiment: Displacement of GLP-1-red from human GLP-1R expressed in CHO-K1 cells by fluorescent competitive binding assay; type: cell-based
# [5] = molecular target: T4, Neuropeptide Y receptor type 1 (Homo sapiens, UniProt P25929); experiment: Agonist activity at human NPY1R expressed in HEK293 cells assessed as inhibition of adenosine-induced stimulation of cAMP accumulation by FRET assay; type: functional, cell-based
# T4 sequence (P25929 whole entry): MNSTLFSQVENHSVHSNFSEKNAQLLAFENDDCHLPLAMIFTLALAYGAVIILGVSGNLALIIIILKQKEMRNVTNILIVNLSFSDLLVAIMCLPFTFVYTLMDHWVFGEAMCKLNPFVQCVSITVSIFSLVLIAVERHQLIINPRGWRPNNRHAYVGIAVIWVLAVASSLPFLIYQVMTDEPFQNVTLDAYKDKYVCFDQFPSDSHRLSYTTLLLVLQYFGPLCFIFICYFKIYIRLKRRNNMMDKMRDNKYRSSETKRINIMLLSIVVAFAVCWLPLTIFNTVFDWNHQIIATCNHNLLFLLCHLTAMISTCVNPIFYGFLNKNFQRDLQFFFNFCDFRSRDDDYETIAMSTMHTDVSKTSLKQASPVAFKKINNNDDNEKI
# Rattus norvegicus [6] = experiment: Effect on glucose clearance in Sprague-Dawley rat model of DIO at 10 nmol/kg dosed daily for 5 days; type: functional, organism-based; conditions: time 5.0 day
# Rattus norvegicus [7] = experiment: Suppression of blood glucose level in prediabetic Sprague-Dawley rat model of DIO assessed as reduction in post-dextrose bolus blood glucose at 10 nmol/kg dosed daily for 5 days by IPGTT method; type: functional, organism-based; conditions: time 5.0 day
# [8] = Half life in Sprague-Dawley rat liver microsomes at 30 uM in presence of NADPH by HPLC analysis; type: ADME, Microsome
# [9] = Intrinsic clearance in Sprague-Dawley rat liver microsomes at 30 uM in presence of NADPH by HPLC analysis; type: ADME, Microsome
# Rattus norvegicus [10] = experiment: Suppression of food intake in Sprague-Dawley rat model of DIO at 10 nmol/kg dosed daily for 5 days; type: functional, organism-based; conditions: time 5.0 day
# Suncus murinus [11] = experiment: Improvement in glucose clearance in musk shrew assessed as increase in plasma glucose clearing rate at 10 nmol/kg, ip measured 20 to 60 mins following glucose administration by IPGTT method; type: functional, organism-based; conditions: time 20-60 min
# How it was run: (§1)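 Male musk shrews (~8 months, 60–65 g, n = 9), within-subject counterbalanced. Baseline tail glucose by glucometer, then IP drug or saline (1 mL/100 g); 30 min later IP glucose 2 g/kg, glucose read at 20, 40, 60 and 120 min.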
# [12] = molecular target: T5, Neuropeptide Y receptor type 2 (Homo sapiens) (UniProt P49146); experiment: Agonist activity at human NPY2R expressed in HEK293 cells assessed as inhibition of adenosine-induced stimulation of cAMP accumulation in presence of NPY2-R antagonist […] by FRET assay; type: functional, cell-based
# T5 sequence (whole entry): T2 sequence (P49146 whole entry)
# Rattus norvegicus [13] = experiment: Suppression of cumulative food intake in lean Sprague-Dawley rat at 0.3 to 60 nmol/kg dosed daily for 2 days; type: functional, organism-based; conditions: dose 0.3-60 nmol/kg, time 2.0 day
# Rattus norvegicus [14] = experiment: Suppression of cumulative food intake in lean Sprague-Dawley rat at 10 to 20 nmol/kg dosed daily for 2 days relative to control; type: functional; conditions: dose 10-20 nmol/kg, time 2 day
# Rattus norvegicus [15] = experiment: Suppression of fasting blood glucose in Sprague-Dawley rat model of DIO at 10 nmol/kg dosed daily for 5 days; type: functional, organism-based; conditions: time 5.0 day
# [16] = molecular target: T1, Glucagon-like peptide 1 receptor; experiment: Agonist activity at human GLP-1R expressed in HEK293 cells assessed as stimulation of cAMP accumulation in presence of GLP-1R antagonist exendin9-39 by FRET assay; type: functional, cell-based
# How it was run: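 HEK293 cells stably expressing human GLP-1R, transduced with H188 cAMP FRET reporter (16 h, MOI 25), read in SES (pH 7.4, 11 mM glucose, 0.1% BSA). Antagonist Ex(9–39) added 20 min before agonist. Excitation 435 nm; 485/535 emission ratio baseline-normalized, read in real time. Triplicate independent runs; EC50 by nonlinear regression of peak FRET values.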
# Suncus murinus [17] = experiment: Improvement in glucose clearance in musk shrew at 10 nmol/kg, ip measured 20 to 60 mins following glucose administration by IPGTT method; type: functional, organism-based; conditions: time 20-60 min; how it was run: as §1
# Pancreatic islet [18] = experiment: Stimulation of glucose stimulated insulin secretion in rat pancreatic islets at 50 nM in presence of 3 mM glucose incubated for 60 mins; type: functional, tissue-based
# Pancreatic islet [19] = experiment: Stimulation of glucose stimulated insulin secretion in rat pancreatic islets at 50 nM in presence of 10 mM glucose incubated for 60 mins; type: functional, tissue-based
# [20] = Toxicity in lean Sprague-Dawley rat assessed as induction at 0.3 to 60 nmol/kg dosed daily for 2 days by kaolin consumption assay; conditions: in vivo, 48 h
# Rattus norvegicus [21] = experiment: Suppression of body weight in Sprague-Dawley rat model of DIO at 10 nmol/kg dosed daily for 5 days; type: functional; conditions: time 5 day
# [22] = Toxicity in musk shrew assessed as induction of emesis at 10 to 60 nmol/kg, ip measured after 120 mins; type: organism-based; conditions: suncus murinus, in vivo, 2 h, dose 10-60 nmol/kg
compound,measurement,setting,value
CC[C@H](C)[C@H](NC(=O)C(Cc1ccccc1)NC(=O)[C@H](CC(C)C)NC(=O)[C@H](CCCNC(=N)N)NC(=O)[C@@H](NC(=O)[C@H](C)NC(=O)[C@H](CCC(=O)O)NC(=O)[C@H](CCC(=O)O)NC(=O)[C@H](CCC(=O)O)NC(=O)[C@H](CCSC)NC(=O)[C@H](CCC(N)=O)NC(=O)[C@H](CCCCN)NC(=O)[C@H](CO)NC(=O)[C@H](CC(C)C)NC(=O)[C@H](CC(=O)O)NC(=O)[C@H](CO)NC(=O)[C@@H](NC(=O)[C@H](Cc1ccccc1)NC(=O)[C@@H](NC(=O)CNC(=O)[C@H](CCC(N)=O)NC(=O)[C@H](CO)NC(=O)[C@@H](N)Cc1cnc[nH]1)[C@@H](C)O)[C@@H](C)O)C(C)C)C(=O)N[C@@H](CCC(=O)O)C(=O)N[C@@H](Cc1c[nH]c2ccccc12)C(=O)N[C@@H](CC(C)C)C(=O)N[C@@H](CCCCN)C(=O)N[C@@H](CC(N)=O)C(=O)NCC(=O)NCC(=O)N1CCC[C@@H]1C(=O)N[C@@H](CO)C(=O)N[C@@H](CCCNC(=N)N)C(=O)N[C@@H](Cc1cnc[nH]1)C(=O)N[C@@H](Cc1ccc(O)cc1)C(=O)N[C@@H](CC(C)C)C(=O)N[C@@H](CC(N)=O)C(=O)N[C@@H](CC(C)C)C(=O)N[C@H](C(=O)N[C@H](C(=O)N[C@@H](CCCNC(=N)N)C(=O)N[C@@H](CCC(N)=O)C(=O)N[C@@H](CCCNC(=N)N)C(=O)N[C@@H](Cc1ccc(O)cc1)C(=O)O)[C@@H](C)O)C(C)C (some centres undefined),EC50,[1]; hek293,0.24 nM
same,IC50,[2]; hek293,32 nM
same,EC50,Glucagon receptor; hek293,30 nM
same,EC50,[3]; hek293,0.12 nM
same,IC50,[4]; cho-k1,27.5 nM
CC[C@H](C)[C@H](NC(=O)C(Cc1ccccc1)NC(=O)[C@H](CC(C)C)NC(=O)[C@H](CCCNC(=N)N)NC(=O)[C@@H](NC(=O)[C@H](C)NC(=O)[C@H](CCC(=O)O)NC(=O)[C@H](CCC(=O)O)NC(=O)[C@H](CCC(=O)O)NC(=O)[C@H](CCSC)NC(=O)[C@H](CCC(N)=O)NC(=O)[C@H](CCCCN)NC(=O)[C@H](CO)NC(=O)[C@H](CC(C)C)NC(=O)[C@H](CC(=O)O)NC(=O)[C@H](CO)NC(=O)[C@@H](NC(=O)[C@H](Cc1ccccc1)NC(=O)[C@@H](NC(=O)CNC(=O)[C@H](CCC(N)=O)NC(=O)[C@H](CO)NC(=O)[C@@H](N)Cc1cnc[nH]1)[C@@H](C)O)[C@@H](C)O)C(C)C)C(=O)N[C@@H](CCC(=O)O)C(=O)N[C@@H](Cc1c[nH]c2ccccc12)C(=O)N[C@@H](CC(C)C)C(=O)N[C@@H](CCCCN)C(=O)N[C@@H](CC(N)=O)C(=O)N[C@@H](CCCNC(=N)N)C(=O)N[C@@H](Cc1cnc[nH]1)C(=O)N[C@@H](Cc1ccc(O)cc1)C(=O)N[C@@H](CC(C)C)C(=O)N[C@@H](CC(N)=O)C(=O)N[C@@H](CC(C)C)C(=O)N[C@H](C(=O)N[C@H](C(=O)N[C@@H](CCCNC(=N)N)C(=O)N[C@@H](CCC(N)=O)C(=O)N[C@@H](CCCNC(=N)N)C(=O)N[C@@H](Cc1ccc(O)cc1)C(=O)O)[C@@H](C)O)C(C)C (some centres undefined) (H-HSQGTFTSDLSKQMEEEAVRL[ξF]IEWLKNRHYLNLVTRQRY-OH),EC50,[1],0.533 nM
same,IC50,[2],61 nM
same,EC50,Glucagon receptor,> 3000 nM
same,IC50,[4],321 nM
H-HSQGTFTSDLSKQMEEEAVRLFIEWLKNRYYASLRRHYLNLVTRQRY-NH2,IC50,[5],82 nM
same,EC50,Glucagon receptor,> 3000 nM
same,IC50,[4],> 1000 nM
H-HSQGTFTSDLSKQMEEWAVRLFIEWLKNGGPSRYYASLRRHYLNLVTRQRY-NH2,EC50,[1],2.3 nM
same,IC50,[2],25 nM
same,EC50,Glucagon receptor,> 3000 nM
same,IC50,[4],> 1000 nM
H-H[dS]QGTFTSDLSKYLEEEAVREFIAWLKNGGPSRHYLNLVTRQRY-NH2,EC50,[1],0.33 nM
same,Activity,Rattus norvegicus [6],Active
same,Activity,Rattus norvegicus [7],Active
same,half-life at 30 µM,[8],2.27 h
same,IC50,[5],27 nM
same,microsomal CLint at 30 µM,[9],32.5 µL/min/mg
same,Activity,Rattus norvegicus [10],Active
same,Activity,Suncus murinus [11],Active
same,IC50,[2],10 nM
same,Activity,[12],inactive
same,EC50,Glucagon receptor,> 3000 nM
same,Activity,Rattus norvegicus [13],Dose-dependent effect
same,Activity,Rattus norvegicus [14],71.4%
same,Activity,Rattus norvegicus [15],Active
same,EC50,[3],0.48 nM
same,Activity,[16],inactive
same,Activity,Suncus murinus [17],Active
same,Activity,Pancreatic islet [18],inactive
same,Activity,Pancreatic islet [19],Active
same,Activity,[20],Non-Toxic
same,Activity,Rattus norvegicus [21],5%
same,IC50,[4],113 nM
same,Activity,[22],Non-Toxic
